Source: ChEMBL document CHEMBL2146441, “2,6-Disubstituted imidazo[2,1-b][1,3,4]thiadiazoles: search for anticancer agents” (2012)

Experiments:
Assay type in all cases: functional
[1] = system: HOP-92; test: Cytotoxicity against human HOP92 cells assessed as cell growth at 10^-4 M after 48 hrs by SRB assay; conditions: HOP-92, 48 h, read-out: Activity
How it was run: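 NCI-60 five-dose screen. Cells were grown in RPMI 1640 with 5% FBS and seeded at 5000–40,000 cells/well according to doubling time. They were pre-incubated 24 h at 37 °C in 5% CO₂, and time-zero (Tz) plates were TCA-fixed at drug addition. Five 10-fold dilutions of DMSO stock were applied for 48 h. Read-out was SRB staining, 515 nm absorbance, with percent growth calculated versus Tz and untreated control.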

[2] = system: EKVX; test: Cytotoxicity against human EKVX cells assessed as cell growth at 10^-8 M after 48 hrs by SRB assay; conditions: read-out: Activity
How it was run: (§1)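 NCI-60 screen: lines kept in RPMI 1640 with 5% FBS, seeded at 5000–40,000 cells/well by doubling time, preincubated 24 h at 37 °C in 5% CO2. Time-zero plates TCA-fixed at drug addition. DMSO stocks diluted in medium, 48 h exposure. Fixation in cold TCA (final 10% adherent, 16% suspension), 0.4% SRB stain, solubilised in 10 mM Tris base, A515. Percent growth computed against control and time-zero.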

[3] = system: SNB-19; test: Cytotoxicity against human SNB19 cells assessed as cell growth at 10^-5 M after 48 hrs by SRB assay; conditions: SNB-19, 48 h, read-out: Activity
[4] = Cytotoxicity against human RPMI8266 cells assessed as cell growth at 10^-4 M after 48 hrs by SRB assay; conditions: RPMI8266, 48 h, read-out: Activity
[5] = system: SNB-75; test: Growth inhibition of human SNB75 cells after 48 hrs by SRB assay; conditions: SNB-75, 48 h
How it was run: (§2)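 Adherent NCI-60 lines grown in RPMI 1640 with 5% FBS, seeded at 5000–40,000 cells/well, and preincubated 24 h at 37 °C, 5% CO2. Compound, stocked in DMSO, given either once at 10^-5 M or at five 10-fold dilutions for 48 h. Cells fixed with cold TCA (final 10%), stained with 0.4% SRB, and read at 515 nm. GI50 taken as 50% reduction in net protein increase versus time-zero and control plates.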

[6] = system: DU-145; test: Cytotoxicity against human DU145 cells assessed as cell growth at 10^-8 M after 48 hrs by SRB assay; conditions: DU-145, 48 h, read-out: Activity; how it was run: as §1
[7] = system: MDA-MB-231; test: Cytotoxicity against human MDA-MB-231 cells assessed as cell growth at 10^-7 M after 48 hrs by SRB assay; conditions: MDA-MB-231, 48 h, read-out: Activity
[8] = system: A498; test: Cytotoxicity against human A498 cells assessed as cell growth at 10^-8 M after 48 hrs by SRB assay; conditions: A498, 48 h, read-out: Activity; how it was run: as §1
[9] = system: LOX IMVI; test: Growth inhibition of human LOXIMVI cells after 48 hrs by SRB assay; how it was run: as §2
[10] = system: OVCAR-4; test: Cytotoxicity against human OVCAR4 cells assessed as cell growth at 10^-6 M after 48 hrs by SRB assay; conditions: OVCAR-4, 48 h, read-out: Activity
[11] = system: MDA-MB-231; test: Cytotoxicity against human MDA-MB-231 cells assessed as cell growth at 10^-4 M after 48 hrs by SRB assay; conditions: MDA-MB-231, 48 h, read-out: Activity
[12] = system: NCI-H460; test: Cytotoxicity against human NCI-H460 cells assessed as cell growth at 10^-5 M after 48 hrs by SRB assay; conditions: NCI-H460, 48 h, read-out: Activity
[13] = system: UO-31; test: Cytotoxicity against human UO31 cells assessed as cell growth at 10^-4 M after 48 hrs by SRB assay; conditions: UO-31, 48 h, read-out: Activity
[14] = system: MDA-MB-435; test: Cytotoxicity against human MDA-MB-435 cells assessed as cell growth at 10^-8 M after 48 hrs by SRB assay; conditions: MDA-MB-435, 48 h, read-out: Activity
[15] = system: OVCAR-8; test: Cytotoxicity against human OVCAR8 cells assessed as cell growth at 10^-5 M after 48 hrs by SRB assay; conditions: OVCAR-8, 48 h, read-out: Activity
[16] = system: SF-539; test: Cytotoxicity against human SF539 cells assessed as cell growth at 10^-4 M after 48 hrs by SRB assay; conditions: SF-539, 48 h, read-out: Activity
[17] = system: SF-539; test: Cytotoxicity against human SF539 cells assessed as cell growth at 10^-7 M after 48 hrs by SRB assay; conditions: SF-539, 48 h, read-out: Activity
[18] = system: SW-620; test: Cytotoxicity against human SW620 cells assessed as cell growth at 10^-8 M after 48 hrs by SRB assay; conditions: SW-620, 48 h, read-out: Activity
[19] = system: CCRF-CEM; test: Cytotoxicity against human CCRF-CEM cells assessed as cell growth at 10^-8 M after 48 hrs by SRB assay; conditions: read-out: Activity; how it was run: as §1
[20] = system: TK-10; test: Cytotoxicity against human TK10 cells assessed as cell growth at 10^-4 M after 48 hrs by SRB assay; conditions: TK-10, 48 h, read-out: Activity
[21] = system: SK-OV-3; test: Cytotoxicity against human SKOV3 cells assessed as cell growth at 10^-5 M after 48 hrs by SRB assay; conditions: SK-OV-3, 48 h, read-out: Activity
[22] = Cytotoxicity against human […] cells assessed as cell growth at 10^-8 M after 48 hrs by SRB assay; conditions: 48 h, read-out: Activity
[23] = system: NCI-H226; test: Cytotoxicity against human NCI-H226 cells assessed as cell growth at 10^-7 M after 48 hrs by SRB assay; conditions: NCI-H226, 48 h, read-out: Activity
[24] = system: A498; test: Cytotoxicity against human A498 cells assessed as cell growth at 10^-4 M after 48 hrs by SRB assay; conditions: A498, 48 h, read-out: Activity; how it was run: as §1
[25] = system: UACC-257; test: Cytotoxicity against human UACC257 cells assessed as cell growth at 10^-6 M after 48 hrs by SRB assay; conditions: UACC-257, 48 h, read-out: Activity
[26] = system: MDA-MB-231; test: Cytotoxicity against human MDA-MB-231 cells assessed as cell growth at 10^-6 M after 48 hrs by SRB assay; conditions: MDA-MB-231, 48 h, read-out: Activity
[27] = system: NCI-H226; test: Cytotoxicity against human NCI-H226 cells assessed as cell growth at 10^-6 M after 48 hrs by SRB assay; conditions: NCI-H226, 48 h, read-out: Activity
[28] = system: EKVX; test: Cytotoxicity against human EKVX cells assessed as cell growth at 10^-6 M after 48 hrs by SRB assay; conditions: read-out: Activity; how it was run: as §1
[29] = system: NCI-H460; test: Cytotoxicity against human NCI-H460 cells assessed as cell growth at 10^-7 M after 48 hrs by SRB assay; conditions: NCI-H460, 48 h, read-out: Activity
[30] = system: MDA-MB-468; test: Cytotoxicity against human MDA-MB-468 cells assessed as cell growth at 10^-4 M after 48 hrs by SRB assay; conditions: MDA-MB-468, 48 h, read-out: Activity

With COc1ccc(-c2nn3cc(-c4ccc(O)cc4O)nc3s2)cc1 the growth at 100 µM [1] was -21%, the growth at 0.01 µM [2] was 103% and the growth at 10 µM [3] was 22%. For the same compound, the growth at 100 µM [4] was 3%, the GI50 [5] was 0.331 µM and the TGI [5] was 2.17 µM. It also gave a growth at 0.01 µM [6] of 106%, a growth at 0.1 µM [7] of 99% and a growth at 0.01 µM [8] of 82%. It also gave a GI50 [9] of 2.58 µM, an LC50 (lethal concentration, 50% net cell kill) [9] greater than 100 µM and a TGI [9] of 31.4 µM. The growth at 1 µM [10] was 68%, the growth at 100 µM [11] was -19% and the growth at 10 µM [12] was -6%. For the same compound, the growth at 100 µM [13] was -10%, the growth at 0.01 µM [14] was 97% and the growth at 10 µM [15] was 7%. The growth at 100 µM [16] was -47%, the growth at 0.1 µM [17] was 101% and the growth at 0.01 µM [18] was 97%. For the same compound, the growth at 0.01 µM [19] was 98%, the growth at 100 µM [20] was -21% and the growth at 10 µM [21] was -67%. It also gave a growth at 0.01 µM [22] of 100%, a growth at 0.1 µM [23] of 88% and a growth at 100 µM [24] of -37%. For the same compound, the growth at 1 µM [25] was 83%, the growth at 1 µM [26] was 66% and the growth at 1 µM [27] was 61%. It also gave a growth at 1 µM [28] of 65%, a growth at 0.1 µM [29] of 101% and a growth at 100 µM [30] of -27%.

Compound COc1ccc(-c2nn3cc(-c4cccc(N)c4)nc3s2)cc1 has a growth at 100 µM [1] of -52%, a growth at 0.01 µM [2] of 81% and a growth at 10 µM [3] of 54%. The growth at 100 µM [4] was -8%, the GI50 [5] was 1.07 µM and the TGI [5] was 4.87 µM. It also gave a CC50 ([5]; read-out: LC50 (the source's name)) greater than 100 µM, a growth at 0.01 µM [6] of 101% and a growth at 0.1 µM [7] of 81%. It also gave a growth at 0.01 µM [8] of 87%, a GI50 [9] of 3.38 µM and an LC50 (lethal concentration, 50% net cell kill) [9] greater than 100 µM. It also gave a TGI [9] of 29.5 µM, a growth at 1 µM [10] of 60% and a growth at 100 µM [11] of -35%. The growth at 10 µM [12] was 26%, the growth at 100 µM [13] was -63% and the growth at 0.01 µM [14] was 95%. It also gave a growth at 10 µM [15] of 31%, a growth at 100 µM [16] of -68% and a growth at 0.1 µM [17] of 100%. For the same compound, the growth at 0.01 µM [18] was 95%, the growth at 0.01 µM [19] was 96% and the growth at 100 µM [20] was -30%. The growth at 10 µM [21] was 2%, the growth at 0.01 µM [22] was 96% and the growth at 0.1 µM [23] was 80%. It also gave a growth at 100 µM [24] of -67%, a growth at 1 µM [25] of 107% and a growth at 1 µM [26] of 61%. For the same compound, the growth at 1 µM [27] was 58%, the growth at 1 µM [28] was 50% and the growth at 0.1 µM [29] was 92%. The growth at 100 µM [30] was -16%.
